Measurements published in ChEMBL document CHEMBL3091313, “Amino acids derived benzoxazepines: design, synthesis and antitumor activity” (Bioorg Med Chem Lett, 2013).
Active and inactive are the calls of the source. The rule behind the calls is not given here.

Legend:
MCF7 [1] = experiment: Induction of apoptosis in human MCF7 cells assessed as caspase-3 cleavage at 5 uM after 3 hrs by immunoblotting method; type: functional, cell-based
MCF7 [2] = experiment: Cell cycle arrest in human MCF7 cells assessed as accumulation at G1 phase at 5 uM after 24 hrs using propidium iodide staining by flow cytometry (reference value: 67.73 %); type: functional
HEK293 = experiment: Cytotoxicity against HEK293 cells after 24 hrs by MTT assay; type: cell-based; conditions: Homo sapiens, HEK293, 72 h; in the assay text read “after 72 hrs” for “after 24 hrs”
MCF7 [3] = experiment: Cell cycle arrest in human MCF7 cells assessed as apoptosis at 5 uM after 24 hrs using propidium iodide staining by flow cytometry (reference value: 0.06 %); type: functional
MCF7 [4] = experiment: Cell cycle arrest in human MCF7 cells assessed as increase in p21 mRNA level at 1 to 5 uM after 12 hrs by QRT-PCR method; type: functional, cell-based
MCF7 [5] = experiment: Induction of apoptosis in human MCF7 cells assessed as phosphatidylserine exposure after 24 hrs using annexin V/PI staining by flow cytometry; type: functional, cell-based
Method in brief: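 MCF-7 cells were exposed to vehicle or the indicated compound concentrations for 24 h. Phosphatidylserine exposure was then measured by flow cytometry after staining with FITC-labelled Annexin V and propidium iodide. Apoptotic cell fractions were read from dot plots relative to vehicle.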

MDA-MB-231 [6] = experiment: Cell cycle arrest in human MDA-MB-231 cells assessed as accumulation at G2 phase at 5 uM after 24 hrs using propidium iodide staining by flow cytometry (reference value: 18.75 %); type: functional
MDA-MB-231 [7] = experiment: Cell cycle arrest in human MDA-MB-231 cells assessed as accumulation at G1 phase at 3 uM after 24 hrs using propidium iodide staining by flow cytometry (reference value: 52.67 %); type: functional
MDA-MB-231 [8] = experiment: Cell cycle arrest in human MDA-MB-231 cells assessed as accumulation at G2 phase at 3 uM after 24 hrs using propidium iodide staining by flow cytometry (reference value: 18.75 %); type: functional
MCF7 [9] = experiment: Induction of apoptosis in human MCF7 cells assessed as reduction in cell viability at 5 uM after 24 hrs by MTT assay in presence of LEHD-FMK; type: functional, cell-based
MCF7 [10] = experiment: Cell cycle arrest in human MCF7 cells assessed as increase in p21 protein level at 5 uM after 12 to 24 hrs by immunoblotting method; type: functional, cell-based
MCF7 [11] = experiment: Induction of apoptosis in human MCF7 cells assessed as increase in Bax/Bcl2 ratio at 5 uM after 6 to 24 hrs by immunoblotting method; type: functional, cell-based
MDA-MB-231 [12] = experiment: Cell cycle arrest in human MDA-MB-231 cells assessed as accumulation at G1 phase at 1 uM after 24 hrs using propidium iodide staining by flow cytometry (reference value: 52.67 %); type: functional
MCF7 [13] = experiment: Cell cycle arrest in human MCF7 cells assessed as accumulation at G2 phase at 1 uM after 24 hrs using propidium iodide staining by flow cytometry (reference value: 7.46 %); type: functional
MDA-MB-231 [14] = experiment: Cell cycle arrest in human MDA-MB-231 cells assessed as accumulation at S phase at 1 uM after 24 hrs using propidium iodide staining by flow cytometry (reference value: 28.59 %); type: functional
MCF7 [15] = experiment: Induction of apoptosis in human MCF7 cells assessed as early apoptotic cells at 5 uM after 24 hrs using annexin V/PI staining by flow cytometry (reference value: 3.19 %); type: functional
MDA-MB-231 [16] = experiment: Cell cycle arrest in human MDA-MB-231 cells assessed as accumulation at S phase at 3 uM after 24 hrs using propidium iodide staining by flow cytometry (reference value: 28.59 %); type: functional
MCF7 [17] = experiment: Induction of apoptosis in human MCF7 cells assessed as reduction in cell viability at 5 uM after 24 hrs by MTT assay in presence of zIEDT-FMK; type: functional, cell-based
MCF7 [18] = experiment: Induction of apoptosis in human MCF7 cells assessed as early apoptotic cells at 3 uM after 24 hrs using annexin V/PI staining by flow cytometry (reference value: 3.19 %); type: functional
MCF7 [19] = experiment: Antiproliferative activity against human MCF7 cells after 48 hrs by MTT assay; type: functional, cell-based; conditions: MCF7, 48 h
Method in brief: (§1)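 MCF-7 (ER+ve) and MDA-MB-231 (ER-ve) breast cancer cells were exposed to compound or vehicle. Viability was read by MTT and expressed as % cell death versus vehicle, with 4-hydroxytamoxifen as positive control. IC50 came from three independent experiments, each in triplicate.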

MDA-MB-231 [20] = experiment: Antiproliferative activity against human MDA-MB-231 cells after 72 hrs by MTT assay; type: functional, cell-based; conditions: MDA-MB-231, 72 h; method in brief: as §1
MCF7 [21] = experiment: Induction of apoptosis in human MCF7 cells assessed as PARP cleavage after 6 to 24 hrs by densitometry; type: functional, cell-based
Method in brief: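 Lysates from treated MCF-7 cells were immunoblotted for PARP, and cleaved PARP was quantified by densitometry. Data are mean ± SEM of three independent experiments.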

MCF7 [22] = experiment: Induction of apoptosis in human MCF7 cells assessed as reduction in mitochondrial membrane potential at 1 to 5 uM after 12 hrs by Jc-1 staining-based flow cytometry; type: functional, cell-based
MCF7 [23] = experiment: Cell cycle arrest in human MCF7 cells assessed as accumulation at G2 phase at 3 uM after 24 hrs using propidium iodide staining by flow cytometry (reference value: 7.46 %); type: functional
MCF7 [24] = experiment: Antiproliferative activity against human MCF7 cells after 24 hrs by MTT assay; type: functional, cell-based; conditions: MCF7, 24 h; method in brief: as §1
MCF7 [25] = experiment: Cell cycle arrest in human MCF7 cells assessed as decrease in cyclin D1 protein level at 5 uM after 12 to 24 hrs by immunoblotting method; type: functional, cell-based
MCF7 [26] = experiment: Cell cycle arrest in human MCF7 cells assessed as accumulation at S phase at 1 uM after 24 hrs using propidium iodide staining by flow cytometry (reference value: 24.81 %); type: functional

IC50 (MCF7 [19]): 3.55 µM | IC50 (MDA-MB-231 [20]): 4.6 µM | IC50 (MCF7 [24]): 6.78 µM
Compound: Cc1ccc(S(=O)(=O)N2Cc3ccccc3OC[C@@H]2Cc2ccc(OCCN3CCCCCC3)cc2)cc1.Cl
Activity (MCF7 [1]): Active | Activity (MCF7 [2]): 86.22% | IC50 (HEK293): 30 µM | Activity (MCF7 [3]): 2.86% | Activity (MCF7 [4]): Active | Activity (MCF7 [5]): Dose-dependent effect | Activity (MDA-MB-231 [6]): 6.48% | Activity (MDA-MB-231 [7]): 73.31% | Activity (MDA-MB-231 [8]): 8.08% | Activity (MCF7 [9]): inactive | Activity (MCF7 [10]): Active | Activity (MCF7 [11]): Active | Activity (MDA-MB-231 [12]): 67.73% | Activity (MCF7 [13]): 6.97% | Activity (MDA-MB-231 [14]): 24.81% | Activity (MCF7 [15]): 42.51% | Activity (MDA-MB-231 [16]): 18.64% | Activity (MCF7 [17]): Active | Activity (MCF7 [18]): 20.74% | Activity (MCF7 [21]): Dose-dependent effect | Activity (MCF7 [22]): Active | Activity (MCF7 [23]): 6.86% | Activity (MCF7 [25]): Active | Activity (MCF7 [26]): 18.93%
